One may read the IC50 as the concentration that inhibits the measured activity by half.

Assay [1] concerns U2OS. The experiment in a line: Induction of cell cycle arrest in human U2OS cells assessed as percentage of cells at G2/M phase, cells were released from mimosine block prior to compound addition at 5 uM after 16 hrs by flow cytometry analysis (reference value: 47.6%). Type of assay: functional.
The test system of assay [2] is U2OS. The experiment in a line: Induction of cell cycle arrest in human U2OS cells assessed as percentage of cells at G0/G1 phase, cells were released from mimosine block prior to compound addition at 5 uM after 38 hrs by flow cytometry analysis (reference value: 39.6%). Type of assay: functional. A general note: In flow cytometry, cells or beads pass a laser one at a time.

Assay [3] has as its system NIH3T3. The experiment in a line: Induction of cell cycle arrest in mouse NIH3T3 cells expressing pRb assessed as percentage of cells at G0/G1 phase at 10 uM after 24 hrs by flow cytometry analysis (reference value: 44.7%). In kind it is functional.
For assay [4], the system named is U2OS. Nature of the assay: Induction of cell cycle arrest in human U2OS cells assessed as percentage of cells at SubG1 phase, cells were released from mimosine block prior to compound addition at 10 uM after 16 hrs by flow cytometry analysis (reference value: 2.2%). In kind it is functional.
In assay [5] the test system is MRC5. The experiment in a line: Induction of cell cycle arrest in human MRC5 cells assessed as number of cells at S phase at 5 uM after 24 hrs in presence of 10% serum by flow cytometry analysis (reference value: 16.1%). Type of assay: functional.
The subject of assay [6] is U2OS. Nature of the assay: Induction of cell cycle arrest in human U2OS cells expressing pRb assessed as percentage of cells at S phase at 10 uM after 24 hrs by flow cytometry analysis (reference value: 19.9%). In kind it is functional.
In the next assay the test system is HCT-116. Nature of the assay: Antitumor activity against human HCT-116 cells xenografted in nude mouse assessed as decrease tumor growth at 30 mg/kg, ip administered every 12 hrs measured after 29 days. In kind it is functional, organism-based. The method, boiled down: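 Female BALB/c nu/nu mice (19–21 g), 8 per group, injected s.c. with 0.1 mL HCT116 suspension (1 × 10^7 viable cells/mL in Hanks' buffer). Treatment started at about 100 mm3 (day 20). Dosing i.p. in 5% DMSO/0.05% Tween 80/95% saline at 10 mL/kg for 29 days; vehicle controls. Caliper volumes taken blinded every 2–4 days as length × width² × π/6. Dunnett ANOVA; growth rate compared as log-volume slopes.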

Assay [7] deals with MRC5. Nature of the assay: Induction of cell cycle arrest in human MRC5 cells assessed as number of cells at G0/G1 phase at 10 uM after 24 hrs in presence of 10% serum by flow cytometry analysis (reference value: 64.1%). In kind it is functional.
Assay [8] has as its system NIH3T3. Nature of the assay: Induction of cell cycle arrest in mouse NIH3T3 cells expressing pRb-negative assessed as percentage of cells at S phase at 5 uM after 24 hrs by flow cytometry analysis (reference value: 20%). In kind it is functional. In outline: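 Congenic NIH3T3 line with homozygous Rb deletion, grown at 37 °C in 5% CO2 in high-glucose DMEM with 10% FCS. Asynchronous cells were seeded at 7.5 × 10^4 cells/mL, grown 24 h, then treated 24 h (compound added from 100× stocks in 10% DMSO). Cells were ethanol-fixed, treated with RNase and stained with propidium iodide; FL-2 area was measured with single-event gating. Run at least twice.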

The subject of assay [9] is MRC5. Nature of the assay: Induction of cell cycle arrest in human MRC5 cells assessed as number of cells at SubG1 phase at 5 uM after 24 hrs in presence of 10% serum by flow cytometry analysis (reference value: 4.9%). In kind it is functional.
Assay [10] can be described thus: Inhibition of GST-tagged human v-abl expressed in baculovirus infected Sf9 cells using tyrosine-containing peptide substrate in presence of ATP.

Calls of active or inactive are those of the source. The calls are words filed in the database; no cut-off is given here. Some results are limits rather than exact numbers.

Regarding `CCNc1cc(N[C@H]2CC[C@H](O)CC2)nc(Nc2ccc3c(ccn3Cc3ccccc3)c2)n1`, the Activity in the assay with U2OS [1] turned out to be 47.6%; in the assay with U2OS [2], 34.8%; in the assay on NIH3T3 [3], 88.4%; in the assay with U2OS [4] it was 21.8%; in the assay on MRC5 [5] it was 7.1%; with U2OS [6], 3.6%. Moreover, the Activity in the assay with MRC5 [7] was 84.8%; with NIH3T3 [8], 9.1%; with MRC5 [9] it was 7.4%. Besides, the result in the assay with HCT-116 was Active. Besides, the IC50 in assay [10] is above 10 µM.

The values are drawn from ChEMBL document CHEMBL5661964, “Selective in vivo and in vitro effects of a small molecule inhibitor of cyclin-dependent kinase 4” (J Natl Cancer Inst, 2001).
